# Experimental data published in publication PMC11235002 (BMJ Oncology, 2024).
# Entries after “also recorded” stand apart in the source; their conditions may differ. Marks after values point to notes of the source that are not given here.
# Tests used:
# plasma arginine = assay: Pharmacodynamics: plasma arginine concentration by LC-MS/MS; type: in vivo, human; conditions: monotherapy / INCB001158 overall
# [1] = INCB001158 plasma pharmacokinetics; type: in vivo, human; conditions: for Cmax: Cmax (mean±SD); for half-life: t1/2 (mean±SD)
# T-cell = conditions: in vitro; cited from earlier work
# syngeneic mouse models = conditions: multiple syngeneic mouse models; cited from earlier work
# urea cycle = assay: Urea cycle inhibition monitored via orotic acid levels; type: in vivo, human
# [2] = system: advanced or metastatic solid tumours; assay: Antitumour activity per RECIST v1.1; type: in vivo, human
# Procedure, shortened: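 Part 1a monotherapy dose escalation used a standard 3+3 design, with 8 dose levels from 50 mg to 1000 mg. The test compound was given orally twice daily as tablet or capsule on days 1–28 of 28-day cycles. BOR, ORR and PFS followed RECIST v1.1, with confirmed responses unless stated otherwise. Response-evaluable patients had ≥1 dose, a baseline scan and ≥1 postbaseline scan, or qualifying discontinuation.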
# [3] = system: patients with advanced or metastatic solid tumours; assay: Safety: treatment-emergent adverse events; type: in vivo, human
# Procedure, shortened: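 Safety covered monotherapy Parts 1a/2, with oral tablet or capsule dosing twice daily on days 1–28 of 28-day cycles. TEAEs were graded by CTCAE v4.03, which counts malignant progression as an AE. Laboratory values, vital signs and physical examinations were also monitored. The safety population was all patients receiving ≥1 dose. DLTs were defined as grade 3–4 toxicities, urea cycle inhibition, or AUC0–12h >100 µg.h/mL.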
# [4] = human, plasma, oral, 50 mg, Part 1a C1D1 single dose 50 mg (n=8)
# [5] = human, plasma, oral, 75 mg, Part 1a C1D1 single dose 75 mg (n=7)
# [6] = monotherapy dose escalation Part 1a total (n=25)
# [7] = monotherapy dose escalation Part 1a total (n=30)
# [8] = monotherapy dose expansion Part 2 total (n=73)
# [9] = monotherapy dose expansion Part 2 total (n=77)
smiles,measurement,setting,value
C[C@H](N)C(=O)N1C[C@H](CCCB(O)O)[C@](N)(C(=O)O)C1 [INCB001158],plasma arginine change on treatment,plasma arginine,dose-dependently increased; also recorded: dose-dependent increase in plasma arginine
same,"dose proportionality of plasma exposure (Cmax, AUC)","[1]; after multiple oral administrations, 50 mg to 150 mg two times per day",increased approximately dose proportionally
same,AUC(0-inf),"[1]; human, plasma, oral, 50 mg",8860 ± 3810 ng·h/mL
same,Cmax,[1]; [4],795 ± 259 ng/mL
same,half-life,[1]; [4],5.5 ± 1.4 h
same,Cmax,[1]; [5],1350 ± 379 ng/mL
same,half-life,[1]; [5],5.3 ± 1 h
same,time to steady state,"[1]; monotherapy, from predose PK samples",< 1 week
same,T-cell immunosuppression,T-cell,reversed T-cell immunosuppression in vitro
same,tumour growth,syngeneic mouse models,reduced tumour growth
same,orotic acid levels,"urea cycle; 150 mg two times per day, highest dose level tested, no symptomatic nor clinically significant urea cycle inhibition",apparent increase in orotic acid levels
same,patients with urinary orotic acid levels >10× the upper limit of normal,"urea cycle; monotherapy, all asymptomatic",four
same,confirmed partial response,"[2]; monotherapy 100 mg two times per day, Part 2 (n=73), one patient, urothelial cancer",1.4%
same,objective response,[2]; monotherapy dose escalation Part 1a (n=25),No patient in the monotherapy cohort had an objective response
same,BOR of stable disease,"[2]; monotherapy dose escalation Part 1a (n=25), five patients",20.0%
same,BOR: CR,[2]; [6],0 n (%)
same,BOR: NE,[2]; [6],1 (4.0) n (%)
same,BOR: PD,[2]; [6],19 (76.0) n (%)
same,BOR: PR,[2]; [6],0 n (%)
same,BOR: SD,[2]; [6],5 (20.0) n (%)
same,ORR,[2]; [6],0 (0 to 13.7) n (%) (95% CI)
same,PFS events,[2]; [7],21 (70.0) n (%)
same,"PFS, median (95% CI)",[2]; [7],1.8 (1.8 to 1.9) mo
same,BOR: CR,[2]; [8],0 n (%)
same,BOR: Missing,[2]; [8],10 (13.7) n (%)
same,BOR: NE,[2]; [8],3 (4.1) n (%)
same,BOR: PD,[2]; [8],37 (50.7) n (%)
same,BOR: SD,[2]; [8],22 (30.1) n (%)
same,ORR,[2]; [8],1 (1.4) (0 to 7.4) n (%) (95% CI)
same,BOR: PR,"[2]; monotherapy dose expansion Part 2 total (n=73), well-differentiated urothelial cancer",1 (1.4)† n (%)
same,PFS events,[2]; [9],58 (75.3) n (%)
same,"PFS, median (95% CI)",[2]; [9],1.9 (1.8 to 2.1) mo
same,TEAEs leading to dose reduction,[3]; monotherapy,no TEAE led to dose reduction
same,recommended phase 2 dose (RP2D),[3]; monotherapy,100 mg two times per day
same,serious TEAE abdominal pain,[3]; monotherapy,5.6%
same,serious TEAE back pain,[3]; monotherapy,2.8%
same,serious TEAE cellulitis,[3]; monotherapy,2.8%
same,serious TEAE malignant neoplasm progression,[3]; monotherapy,4.7%
same,serious TEAE small-intestinal obstruction,[3]; monotherapy,2.8%
same,"ALT increased, any-grade TEAE",[3]; monotherapy 50 mg bid (n=8),0 n (%)
same,"AST increased, any-grade TEAE",[3]; monotherapy 50 mg bid (n=8),1 (12.5) n (%)
same,"Abdominal pain, any-grade TEAE",[3]; monotherapy 50 mg bid (n=8),2 (25.0) n (%)
same,"Abdominal pain, grade ≥3 TEAE",[3]; monotherapy 50 mg bid (n=8),1 (12.5) n (%)
same,"Anaemia, any-grade TEAE",[3]; monotherapy 50 mg bid (n=8),3 (37.5) n (%)
same,"Anaemia, grade ≥3 TEAE",[3]; monotherapy 50 mg bid (n=8),1 (12.5) n (%)
same,Any TEAE,[3]; monotherapy 50 mg bid (n=8),7 (87.5) n (%)
same,Any grade ≥3 TEAE,[3]; monotherapy 50 mg bid (n=8),6 (75.0) n (%)
same,Any irTEAE,[3]; monotherapy 50 mg bid (n=8),0 n (%)
same,"Colitis, irTEAE",[3]; monotherapy 50 mg bid (n=8),0 n (%)
same,"Constipation, any-grade TEAE",[3]; monotherapy 50 mg bid (n=8),2 (25.0) n (%)
same,"Decreased appetite, any-grade TEAE",[3]; monotherapy 50 mg bid (n=8),0 n (%)
same,"Diarrhoea, any-grade TEAE",[3]; monotherapy 50 mg bid (n=8),0 n (%)
same,"Fatigue, any-grade TEAE",[3]; monotherapy 50 mg bid (n=8),1 (12.5) n (%)
same,"Fatigue, grade ≥3 TEAE",[3]; monotherapy 50 mg bid (n=8),0 n (%)
same,"Hypoalbuminaemia, any-grade TEAE",[3]; monotherapy 50 mg bid (n=8),0 n (%)
same,"Hyponatraemia, any-grade TEAE",[3]; monotherapy 50 mg bid (n=8),0 n (%)
same,"Hyponatraemia, grade ≥3 TEAE",[3]; monotherapy 50 mg bid (n=8),0 n (%)
same,"Malignant neoplasm progression, grade ≥3 TEAE",[3]; monotherapy 50 mg bid (n=8),0 n (%)
same,"Nausea, any-grade TEAE",[3]; monotherapy 50 mg bid (n=8),2 (25.0) n (%)
same,"Oedema peripheral, any-grade TEAE",[3]; monotherapy 50 mg bid (n=8),2 (25.0) n (%)
same,"Vomiting, any-grade TEAE",[3]; monotherapy 50 mg bid (n=8),2 (25.0) n (%)
same,"ALT increased, any-grade TEAE",[3]; monotherapy 75 mg bid (n=7),0 n (%)
same,"AST increased, any-grade TEAE",[3]; monotherapy 75 mg bid (n=7),0 n (%)
same,"Abdominal pain, any-grade TEAE",[3]; monotherapy 75 mg bid (n=7),0 n (%)
same,"Abdominal pain, grade ≥3 TEAE",[3]; monotherapy 75 mg bid (n=7),0 n (%)
same,"Anaemia, any-grade TEAE",[3]; monotherapy 75 mg bid (n=7),3 (42.9) n (%)
same,"Anaemia, grade ≥3 TEAE",[3]; monotherapy 75 mg bid (n=7),1 (14.3) n (%)
same,Any TEAE,[3]; monotherapy 75 mg bid (n=7),7 (100.0) n (%)
same,Any grade ≥3 TEAE,[3]; monotherapy 75 mg bid (n=7),2 (28.6) n (%)
same,Any irTEAE,[3]; monotherapy 75 mg bid (n=7),0 n (%)
same,"Colitis, irTEAE",[3]; monotherapy 75 mg bid (n=7),0 n (%)
same,"Constipation, any-grade TEAE",[3]; monotherapy 75 mg bid (n=7),1 (14.3) n (%)
same,"Decreased appetite, any-grade TEAE",[3]; monotherapy 75 mg bid (n=7),2 (28.6) n (%)
same,"Diarrhoea, any-grade TEAE",[3]; monotherapy 75 mg bid (n=7),0 n (%)
same,"Fatigue, any-grade TEAE",[3]; monotherapy 75 mg bid (n=7),3 (42.9) n (%)
same,"Fatigue, grade ≥3 TEAE",[3]; monotherapy 75 mg bid (n=7),0 n (%)
same,"Hypoalbuminaemia, any-grade TEAE",[3]; monotherapy 75 mg bid (n=7),0 n (%)
same,"Hyponatraemia, any-grade TEAE",[3]; monotherapy 75 mg bid (n=7),1 (14.3) n (%)
same,"Hyponatraemia, grade ≥3 TEAE",[3]; monotherapy 75 mg bid (n=7),0 n (%)
same,"Malignant neoplasm progression, grade ≥3 TEAE",[3]; monotherapy 75 mg bid (n=7),0 n (%)
same,"Nausea, any-grade TEAE",[3]; monotherapy 75 mg bid (n=7),3 (42.9) n (%)
